We go through 17 compounds from ChEMBL document CHEMBL4819086, “Discovery of neuroprotective agents that inhibit human prolyl hydroxylase PHD2” (Bioorg Med Chem, 2021).

One series has as its target Egl nine homolog 1 (Homo sapiens, UniProt Q9GZT9). The experiment in a line: Inhibition of recombinant human PHD2 (181 to 426 residues) using DLDLEMLAPYIPMDDDFQL peptide as substrate preincubated for 15 mins followed by substrate addition and measured after 15 mins by Q-TOF mass spectrometric analysis. In short, it runs like this: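 Catalytic domain tPHD2 181–426 at 150 nM final in 50 mM Tris.Cl pH 7.5, 50 mM NaCl, with 0.5% DMSO. Substrate is CODD peptide (C-terminal amide). Enzyme equilibrated with compound for 15 min, then substrate with 2-oxoglutarate added and reacted for 15 min. Hydroxylated product measured by C4 SPE-MS. 11-point 3-fold titrations, normalised to no-enzyme control, IC50 by non-linear regression.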

Series [1] has as its system SH-SY5Y. The experiment in a line: Neuroprotective activity against H2O2-induced oxidative stress in human SH-SY5Y cells assessed as reduction in rate of cell death pretreated for 2 hrs followed by H2O2 challenge by phase contrast microscopic analysis. It counts as functional, cell-based. In short, it runs like this: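 SH-SY5Y cells pretreated with compound for 2 h (3–10 or 10–50 µM), then given 50 µM H2O2. Dead cells counted manually on phase-contrast images. Mean ± SEM from 4 separate cultures, one-way ANOVA with Dunnett's test.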

Series [2] deals with SH-SY5Y. Put plainly: Cytotoxicity against human SH-SY5Y cells assessed as reduction in cell viability at 100 uM incubated for 24 hrs by MTT assay. The class given is cell-based. In short, it runs like this:
(§1)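 SH-SY5Y neuroblastoma cells, undifferentiated, grown in DMEM/F12 (43.5% each) with 10% FBS, pyruvate and glutaMAX at 37 C, 5% CO2. Cells harvested at 85–95% confluence and seeded for MTT, treated over 1–100 µM. MTT (0.1 mg/mL) added for 3 h at 37 C. Formazan dissolved in DMSO and read at 570 nm. Normalised to MEM vehicle (100%) and 0.25% triton X-100 (0%) controls.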
In general terms: Tetrazolium dyes change colour on reduction, which living cells bring about.

In series [3] the test system is SH-SY5Y. Put plainly: Cytotoxicity against human SH-SY5Y cells assessed as reduction in cell viability upto 100 uM incubated for 24 hrs by MTT assay. The class given is cell-based. The method, boiled down:
as §1

Sequence of Egl nine homolog 1 (Q9GZT9 whole entry, the tested form may be a part): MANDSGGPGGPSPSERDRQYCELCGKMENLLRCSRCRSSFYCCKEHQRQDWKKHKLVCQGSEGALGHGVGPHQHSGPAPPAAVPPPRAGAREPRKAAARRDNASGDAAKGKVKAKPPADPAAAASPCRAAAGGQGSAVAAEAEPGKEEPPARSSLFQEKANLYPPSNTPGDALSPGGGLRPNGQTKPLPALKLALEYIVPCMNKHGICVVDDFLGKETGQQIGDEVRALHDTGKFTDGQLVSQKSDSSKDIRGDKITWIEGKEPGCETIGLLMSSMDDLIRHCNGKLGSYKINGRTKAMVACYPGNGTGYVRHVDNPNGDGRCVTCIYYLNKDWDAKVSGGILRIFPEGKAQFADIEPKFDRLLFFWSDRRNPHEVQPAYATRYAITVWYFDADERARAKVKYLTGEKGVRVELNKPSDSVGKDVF

As a reminder, the IC50 is the midpoint of a concentration-inhibition curve. `O=C(O)CCCN1C(=O)[C@@H]2[C@H](C1=O)[C@H]1C=C[C@@H]2C1`: on Egl nine homolog 1, the half-maximal inhibitory concentration (IC50) is more than 100 µM.
On the same count and under the same terms, under `Cn1nc(C(=O)Nc2ccccc2Cl)cc1C(=O)O` stands more than 100 µM.
`Cc1ccc(-n2nc3c(SCC(=O)O)nnc(C)c3c2C)cc1`: the Activity result with SH-SY5Y [1] was “Dose-Dependent Effect”; with SH-SY5Y [2] it was “Toxic”. For the same compound, the IC50 at Egl nine homolog 1 amounted to 26 µM.
`O=C(CCn1cnnn1)N1CCC(O)(c2cccc(C(F)(F)F)c2)CC1`: on Egl nine homolog 1, the IC50 is more than 100 µM.
Regarding `O=C1c2ccc3c4c(ccc(c24)C(=O)N1NC(=O)C(F)(F)F)CC3`, the IC50 at Egl nine homolog 1 is more than 100 µM.
On the same count and under the same terms, next, `Cc1c(Br)c(C(=O)Nc2ccc(Cl)cc2C(F)(F)F)nn1C`: more than 100 µM; `C=CCN(CC=C)Cc1c(C)nc2ccccc2c1O`: more than 100 µM.
Still for that read-out and setting: next, `COCc1cc(O)nc(Nc2nc(C)c3ccc(C)cc3n2)n1`: more than 100 µM.
Still for that read-out and setting: next, `O=C(O)c1cccc(NS(=O)(=O)c2cccc3cccnc23)c1`: more than 100 µM; `O=C(Nc1ccccc1-c1nc2ccccc2c(=O)o1)C(F)(F)F`: more than 100 µM.
For `Cc1cc(NC(=O)c2nn(C)c(C)c2[N+](=O)[O-])no1`, the IC50 at Egl nine homolog 1 was more than 100 µM.
As to `COc1cccc(NC(=O)COc2ccccc2P(=O)(O)O)c1`, the IC50 at Egl nine homolog 1 is more than 100 µM.
As to `Cc1nc(Sc2ncccc2C(=O)O)n[nH]1`, the Activity result in the series on SH-SY5Y [1] is “Dose-Dependent Effect”; with SH-SY5Y [3], “Non-Toxic”. Further, the IC50 at Egl nine homolog 1 came to 4.09 µM.
As to `CSCCC(CO)NC(=O)Cn1nc(-n2nc(C)cc2C)ccc1=O` (stereo unspecified), the IC50 on Egl nine homolog 1 is more than 100 µM.
Still for that read-out and setting: under `COC(=O)c1c(NC(=O)C2C(C(=O)O)[C@@H]3C=C[C@H]2CC3)sc(C)c1C` (stereo partly specified) stands 77.7 µM; under `CC(C)c1nc2cc(NC(=O)CCn3cnnn3)ccc2n1C`, more than 100 µM.
Same read-out and setting: next, `O=S(=O)(Nc1cc(C(F)(F)F)ccc1Cl)c1cccc2cccnc12`: more than 100 µM.
